SKN-1 block = suppressors of acrylamide-induced Pgst-4::GFP reporter in worms, primary screen, SKN-1 inhibitor project, whole organism, uHTS, GFP/RFP fluorescence ratio, strain VP596; AID 624304, 2012; 360,000 tested, 0.49% active; C. elegans VP596 Pgst-4::GFP/RFP ratio, 24 h; inhibition, % at 21.8 µM;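 active means interference check ratio from 0.5 to 1.5 plus GFP to RFP signal ratio inhibition reaching or exceeding a fixed threshold, cut at about 30% in these data, passing the limit was not always enough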
iPSC survival up = enhancers of single-cell hiPSC survival, primary screen, ATPlite luminescence; 100% = ROCK inhibitor wells, 0% = DMSO; survival enhancement, % at 20 µM; 360,000 tested, 0.044% active; AID 602274, 2012; in the data active means survival enhancement above about 18%;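 further: cells exposed to compounds for 16 hours before the ATP read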
FAS-TE inh = FAS thioesterase domain inhibitors, primary screen, biochemical, fluorescence intensity, uHTS; recombinant FAS-TE, OMFH fluorogenic substrate, fluorescence endpoint; AID 602261, 2012; 360,000 tested, 0.67% active; inhibition, % at 15 µM; Fatty acid synthase (Homo sapiens), P49327;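 active means compounds whose normalised, plate-corrected inhibition of enzyme fluorescence in the single-dose primary screen is 50% or more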;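 further: 0% = DMSO with enzyme and 100% = substrate without enzyme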
MT1-MMP act inh = blockers of MT1-MMP proenzyme processing, primary screen, HT1080 RFP-PRO-GFP cells, GFP/RFP fluorescence; 360,000 tested, 0.061% active; GFP/RFP ratio change, % at 20 µM; GFP/RFP ratio fluorescence, overnight; percent of plate control window, DMSO zero; AID 651647, 2012;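 active means GFP/RFP ratio change of at least 30% with cell ATP level not reduced by more than half and red fluorescence within 50% of control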
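Test system: HT1080 cells expressing an RFP-PRO-GFP fluorescent reporter construct / Compound dosing: single-point 20 µM compound, 1% DMSO / Schedule: cells overnight before dosing, compound overnight, 37 °C, 5% CO2 / Evaluation: GFP/RFP fluorescence ratio / Control set: DMSO and RFP-L50D-GFP cell wells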
DAGLB inh = DAGLB lipase inhibitors, primary screen, biochemical, fluorescence, HTS; AID 504411, 2011; HEK293T DAGLB membrane lysate, EnzChek fluorogenic substrate; inhibition, % at 5.17 µM; 340,000 tested, 0.059% active; in the data active means inhibition above about 34%;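 further: 0% = enzyme with vehicle and 100% = wells lacking enzyme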
* = called active by the depositor; . = no result shown. The list is not random: actives were taken first. Their share in the collection is about 1.3%.

SMILES	SKN-1 block	iPSC survival up	FAS-TE inh	MT1-MMP act inh	DAGLB inh
CCC1OC2(C)OC(=N)C1(C#N)C(C#N)(C#N)C2c1ccccc1 (centres undefined)	47*	0	0	2	1
Brc1ccc(-c2nc(-c3ccncc3)no2)o1	49*	-2	-6	.	0
COc1ccc(/C=N/NC(=O)Cc2csc(Nc3cccc(C(F)(F)F)c3)n2)cc1C	37*	2	23	1	-2
O=C(/C=C/Sc1ccccc1)c1ccc(Cl)cc1	36*	-2	22	-23	-10
CN1/C(=C\C=N\NC(=O)c2cccnc2)C(C)(C)c2ccccc21	4	-2	-5	-5	0
CCOc1ccc(-c2nnc(-c3ccc(OC)cc3)o2)cc1	3	-2	5	-1	-4
Cc1ccc2c(c1)C(=O)N1[C@H]3c4ccccc4OC[C@@H]3[C@H](c3ccccc3)[C@]1(C)C(=O)N2	-6	-1	71*	-14	-3
Nc1ccc2nc(N)sc2c1	6	-2	-10	7	1
Cc1cc(C)n(-c2nc3ccccc3n3cnnc23)n1	38*	2	-6	11	0
COc1ccc(CN(C)CCCn2cnc3c(OC)ncnc32)cc1OC	-11	25*	-5	1	2
COc1ccc(-c2ccc3c(c2)S(=O)(=O)c2cccc(C(=O)NCCOc4ccccc4)c2C3=O)cc1OC	13	1	-8	-35	1
COc1ccc(NC(=O)Cc2coc3cc(C)c(C(C)C)cc23)cc1S(=O)(=O)N1CCOCC1	12	3	7	-3	-4
OC[C@@H]1CN(Cc2cccs2)C[C@H](n2cnc3c(NCc4ccco4)ncnc32)O1	-8	2	-6	-2	.
C[C@@H]1Cc2[nH][nH]c(=O)c2[C@H](c2ccc(Cl)cc2)O1	-3	-1	-4	3	.
CC(Oc1ccccc1)C(=O)Nc1nc(-c2ccccn2)cs1 (centres undefined)	-20	0	-1	5	0
CCCCNC(=O)COC(=O)c1cc(S(=O)(=O)N2CCCCCC2)ccc1OC	40*	-1	-3	-3	-3
CCCNC(=O)c1cc(C2CCCCN2S(=O)(=O)Cc2cccc(C(F)(F)F)c2)on1 (centres undefined)	9	2	3	0	.
C=CCN1C(c2ccccc2)=CS/C1=C(\C#N)c1nnc2n1CCCCC2	9	1	-8	9	-3
O=C(Nc1ccccc1)Nc1cc(OCC(F)(F)F)cc(OCC(F)(F)F)c1	10	1	52*	-39	-11
CN(C)S(=O)(=O)c1ccc(N2CCCC2)c(C(=O)NCc2cccc(C(F)(F)F)c2)c1	47*	-1	7	-6	-3
CC(=O)N1CCN(Cc2cc(=O)oc3cc(C)cc(C)c23)CC1	11	0	-2	0	.
CCCOc1ccc2cc(-c3ccccn3)c(=O)oc2c1	45*	-4	11	-1	-11
Cc1nc2cc(C(F)(F)F)ccc2n1CCNc1nc(-c2ccc(F)cc2)cs1	10	5	9	0	-2
CC1CCN(C(C)C(=O)Nc2ccccc2-c2ccccc2)CC1 (centres undefined)	44*	3	14	-5	-11
CCCCN(C)c1c(C)nc2ccc(C(=O)N(C)CCN(C)C)cn12	2	2	-3	0	.
SMILES	SKN-1 block	iPSC survival up	FAS-TE inh	MT1-MMP act inh	DAGLB inh
Nc1ccc(C(=O)OCC(=O)N2CCc3ccccc3C2)cc1[N+](=O)[O-]	-2	1	23	5	-1
OC[C@@H]1CN(CCN2CCOCC2)C[C@H](n2cnc3c(NC4CCCC4)ncnc32)O1	-1	0	-8	1	.
COc1ccc(NC(=O)NC(C(F)(F)F)C(F)(F)F)cc1	43*	2	-1	-1	-3
Cc1ccc(C)c(S(=O)(=O)/N=C2\C=C(NS(=O)(=O)c3ccccc3)C(=O)c3ccccc32)c1	39*	0	8	23	28
CN(C)c1ccc(NC(=O)C2C3C=CC(C3)C2C(=O)O)cc1 (centres undefined)	24	1	-3	16	6
COc1ccc2c(c1)c1ccc3c(c1n2C)C(=O)C=CC3=O	-19	28*	13	-2	6
Cc1ccccc1S(=O)Cc1ccc(C(=O)N2CCN(C(=O)c3ccco3)CC2)o1 (centres undefined)	35*	0	-5	-1	-1
O=C(Nc1ccc(F)c(Cl)c1)c1ccc2sc([C@H]3C[C@H](O)[C@@H](CO)O3)nc2c1	23	3	-8	1	.
CN(C)S(=O)(=O)c1ccc(-c2csc(N/N=C/c3ccco3)n2)cc1	3	0	24	-11	7
C[C@@H]1CN([C@H](C)CO)C(=O)c2cc(C#Cc3ccccc3F)cnc2O[C@@H]1CN(C)S(=O)(=O)c1ccccc1F	-13	0	-8	1	-2
CCN(CC)CC(=O)Nc1ccc([N+](=O)[O-])cc1	3	2	-7	-2	-1
Cc1ccc(S(=O)(=O)c2nnn3c2nc(NC2CCN(Cc4ccccc4)CC2)c2ccccc23)cc1C	-8	0	86*	4	4
CCCCOc1ccc(C(=O)N/C(=C/C=C/c2ccccc2)C(=O)NCCCO)cc1	-1	0	27	1	-3
C[C@@]12C(=O)Nc3ccc(F)cc3C(=O)N1[C@H]1c3cc(Br)ccc3OC[C@@H]1[C@@H]2c1ccccc1	16	3	89*	-19	-6
CC1(C(=O)NS(=O)(=O)c2ccccc2C(F)(F)F)CCN1C(=O)c1cccc(F)c1 (centres undefined)	0	1	-9	0	.
COc1ccc2c(c1)[C@H]1[C@H](CO2)[C@H](c2ccccc2)[C@]2(C)C(=O)Nc3ccc(F)cc3C(=O)N12	3	6	40	-5	0
O=C(/C=C/c1ccco1)Nc1nc(-c2ccccc2)cs1	51*	-1	0	1	0
O=C(c1cc(C2CCCCN2C(=O)OCCF)on1)N1CCOCC1 (centres undefined)	8	0	-6	2	.
CC(C)c1nc(-c2ccc([N+](=O)[O-])cc2)cs1	53*	0	4	2	-8

Bioassay records as filed in PubChem.
